Assay outcomes: PubChem, Sanford-Burnham Center for Chemical Genomics
STEP inh – STEP phosphatase inhibitors, primary screen, biochemical, fluorescence intensity, uHTS | inhibition, % at 20 µM | Tyrosine-protein phosphatase non-receptor type 5 (Homo sapiens), P54829 | recombinant STEP, OMFP fluorogenic substrate | 360,000 compounds, 0.25% hits;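 active means inhibition at 20 µM, scaled per plate between control wells, above about 37%, limit read from the data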
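Material: STEP (striatal-enriched tyrosine phosphatase) enzyme, cell-free; Compound dosing: 20 µM single dose in 1% DMSO; Technique: fluorescence read at 480 nm ex / 540 nm em; Times: reaction 20 min, ambient temperature; Medium: 50 mM Bis-Tris pH 6.0 with 2.5 mM DTT and 0.005% Tween 20; Also added: OMFP at 25 µM.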
SUMO1 PPI mod – modulators of SUMO1 protein-protein interactions, primary screen, biochemical, uHTS. Small ubiquitin-related modifier 1 (Homo sapiens), P63165. SUMO1 binding to a labelled peptide, TR-FRET, 1 h. inhibition, % at 20 µM. 360,000 compounds, 0.33% hits. AID 602429, 2012; in the data active means inhibition above about 37%
LMPTP inh – LMPTP phosphatase inhibitors, primary screen, biochemical, fluorescence intensity, uHTS | recombinant LMPTP-A, OMFP fluorogenic substrate | 360,000 compounds, 0.22% hits | Low molecular weight phosphotyrosine protein phosphatase (Homo sapiens), P24666 | inhibition, % at 20 µM;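 active means compounds that cut the enzyme signal by at least half of the control window in the single-dose screen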
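Assay system: LMPTP-A phosphatase enzyme | Input: 0.625 nM enzyme | Also added: Fluorogenic phosphatase substrate OMFP at 400 µM final | Compound dosing: One test concentration per compound, 20 µM, with 3% DMSO overall | Schedule: 50 min enzyme reaction at room temperature, protected from light | Signal: Fluorescence intensity | Benchmarks: no-enzyme and uninhibited controls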
DNMT1 block – human DNMT1 methyltransferase inhibitors, primary screen, biochemical, molecular beacon, fluorescence, HinP1I cleavage, uHTS. DNA (cytosine-5)-methyltransferase 1 (Homo sapiens), P26358. inhibition (reported as % activation of signal), % at 10 µM. 360,000 compounds, 0.83% hits. AID 588458, 2011; in the data active means inhibition above about 50%
Target sequence (P26358 504-1616 limits assumed): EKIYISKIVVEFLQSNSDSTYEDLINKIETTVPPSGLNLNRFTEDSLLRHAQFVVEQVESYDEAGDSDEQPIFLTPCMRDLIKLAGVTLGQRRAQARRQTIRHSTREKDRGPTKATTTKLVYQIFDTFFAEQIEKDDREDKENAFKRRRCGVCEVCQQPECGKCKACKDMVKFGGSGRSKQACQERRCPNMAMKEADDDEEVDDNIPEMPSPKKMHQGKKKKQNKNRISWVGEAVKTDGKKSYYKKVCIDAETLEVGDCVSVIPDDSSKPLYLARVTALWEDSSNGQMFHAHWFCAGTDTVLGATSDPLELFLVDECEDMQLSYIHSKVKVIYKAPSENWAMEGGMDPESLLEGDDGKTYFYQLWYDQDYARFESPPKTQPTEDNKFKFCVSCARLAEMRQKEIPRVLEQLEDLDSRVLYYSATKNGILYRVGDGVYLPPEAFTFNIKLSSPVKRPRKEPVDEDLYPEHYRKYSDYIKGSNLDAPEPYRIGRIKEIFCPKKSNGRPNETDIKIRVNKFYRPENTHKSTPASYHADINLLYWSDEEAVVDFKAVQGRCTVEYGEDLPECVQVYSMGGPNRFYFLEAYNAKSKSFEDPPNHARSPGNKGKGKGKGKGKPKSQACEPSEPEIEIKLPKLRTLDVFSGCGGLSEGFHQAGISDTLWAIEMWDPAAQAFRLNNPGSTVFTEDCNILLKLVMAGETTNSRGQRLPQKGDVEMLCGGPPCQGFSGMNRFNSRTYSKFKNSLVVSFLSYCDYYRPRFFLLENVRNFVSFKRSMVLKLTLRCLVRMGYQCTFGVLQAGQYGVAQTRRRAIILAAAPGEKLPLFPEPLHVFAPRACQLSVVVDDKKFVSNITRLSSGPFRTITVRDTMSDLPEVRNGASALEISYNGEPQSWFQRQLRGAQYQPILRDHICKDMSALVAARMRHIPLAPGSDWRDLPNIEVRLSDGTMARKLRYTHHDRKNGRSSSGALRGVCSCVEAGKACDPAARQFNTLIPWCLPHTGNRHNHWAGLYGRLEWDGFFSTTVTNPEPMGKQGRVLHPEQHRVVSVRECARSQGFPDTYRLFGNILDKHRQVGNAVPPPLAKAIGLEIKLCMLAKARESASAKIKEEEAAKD
Scp1 inh – Scp-1 phosphatase inhibitors, primary screen, biochemical, colorimetric, uHTS | Carboxy-terminal domain RNA polymerase II polypeptide A small phosphatase 1 (Homo … | Recombinant Scp1, phosphopeptide, malachite green phosphate absorbance | inhibition, % at 20 µM | 340,000 compounds, 0.88% hits | AID 493091, 2011;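 active means inhibition above about 50% at 20 µM, limit read from the data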
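Test system: SCP-1 phosphatase catalytic domain, residues 76-261 | Compound dosing: One concentration, 20 µM, with 1.0% DMSO | Schedule: 45 min room-temperature reaction, 5 min colour, 30 min stabiliser | Detection: Absorbance at 630 nm | Read-out basis: % inhibition of SCP-1 phosphate liberation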
Scp-1 conf – Scp-1 phosphatase inhibitors, retest, confirmation, biochemical, colorimetric, single concentration | shares compounds with Scp1 inh | recombinant SCP-1 catalytic domain, phosphate release, malachite green absorbance | inhibition, % at 20 µM | 2,500 compounds, 61% hits
MG interference – colorimetric readout interference by compounds, confirmation, artefact control for Scp-1 inhibitor project, biochemical, single concentration; shares compounds with Scp1 inh; Colorimetric interference counterscreen, malachite green absorbance 630 nm; apparent inhibition (interference), % at 20 µM; 2,500 tested, under 10 active;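 further: compounds added after enzyme reaction finished so only phosphate colour detection is probed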
Scp1 DSF – Scp-1 binding by thermal shift, confirmation, orthogonal assay for Scp-1 inhibitor project, biophysical, differential scanning fluorimetry. thermal shift relative to vanadate control, % at 40 µM. 1,500 compounds, 25% hits. Recombinant SCP1, Sypro Orange thermal shift Tm. shares compounds with Scp1 inh;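 active means substances whose mean melting-temperature shift, as a percentage of the reference inhibitor's shift, reaches about 5.3%, limit read from the data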
Numbers stand for hits; n = inactive; x = not tested or not shown. Hits are enriched below; roughly 1.7% of the tested compounds scored in any of these assays.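 How the source made its calls, unless noted: active means inhibition of at least 30% at 20 µM; inactive means the rest.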

SMILES	STEP inh	SUMO1 PPI mod	LMPTP inh	DNMT1 block	Scp1 inh	Scp-1 conf	MG interference	others
O=C(NCCCCc1ccccc1)c1ccccc1Cl	n	n	n	n	n	x	x
COc1cc(NC(=S)N2CCCC(CO)C2)cc(OC)c1 (stereo unspecified)	n	n	n	n	70.1	n	n
COc1cc2c(C#CCO)c(-c3ccc(C#N)cc3)oc(=O)c2cc1OC	n	62.2	n	n	66.9	32.6	n	Scp1 DSF=n
CCOC(=O)C1(C)Oc2ccccc2C(C(=O)OC)=C1C(=O)OC (stereo unspecified)	n	n	n	n	94	53	n	Scp1 DSF=n
Oc1ccc(/C=N/N=C/c2ccc(O)c(O)c2)cc1O	n	n	n	n	n	x	x
COc1ccc(CNc2ncnc(N)n2)cc1	n	n	n	n	n	x	x
COc1ccc(CNC(=O)Cn2cnc3c(=O)n(C)c(=O)n(C)c32)cc1	n	n	n	n	n	n	n
Cc1ccc(S(=O)(=O)N(C)C[C@@H]2Oc3ccc(NS(=O)(=O)c4ccccc4)cc3CC(=O)N([C@@H](C)CO)C[C@H]2C)cc1	n	n	n	n	50	n	n
O=C(NCCS(=O)(=O)c1ccc(Br)cc1)c1c(F)cccc1F	n	n	n	n	n	x	x
CCC(C)(C)n1nnnc1C(c1ccc(C)cc1)N(Cc1ccco1)Cc1cccs1 (stereo unspecified)	n	n	n	n	107	n	n
COc1ccc(C2=Nc3ccccc3NC(=O)C2N(Cc2ccccc2)C(=O)C2=NNC(=O)CC2)cc1 (stereo unspecified)	n	n	n	n	x	x	x
Cc1nnsc1-c1c(C(=O)O)c(C)nn1-c1ccc(OC(F)(F)F)cc1	n	n	n	n	91.1	n	n
CCc1ccccc1NC(=O)CNC(=O)CCC(=O)c1cc(C)sc1C	n	n	n	n	x	x	x
C[N+]1(C2CCC3CCCC2C3O)CCCCC1 (stereo unspecified)	n	n	n	n	96	78	n	Scp1 DSF=n
Cn1c(=O)c(=O)n(C)c2cc(S(=O)(=O)CCC(=O)NCc3ccccc3)ccc21	n	n	n	n	71.4	n	n
N#CCN=C(c1ccccc1)c1ccccc1	n	n	n	n	n	x	x
Cc1ccc(NC(=O)CSc2nc(-c3ccco3)nc3cc(=O)[nH]n23)c(Cl)c1	n	n	n	n	71	48	n	Scp1 DSF=n
COC(=O)c1ccc(OC(=O)/C=C/c2ccco2)cc1	n	n	n	n	n	x	x
CCCC(=O)O[C@]1(C(=O)COC(C)=O)CC[C@H]2[C@@H]3C[C@H](F)C4=CC(=O)C=C[C@]4(C)[C@@]3(F)[C@@H](O)C[C@@]21C	n	n	n	n	n	x	x
CN(C)/C=C1\C(=O)Nc2ccccc21	n	n	n	n	n	x	x
O=C(COC(=O)/C=C/c1ccco1)Nc1ccc(F)cc1Cl	n	n	n	n	50	36	n	Scp1 DSF=n
COc1ccc(/C=C2\SC(=S)N(c3cccnc3)C2=O)cc1	n	n	n	n	n	x	x
Cc1ccc(C(=O)Nc2cccc(NC(=O)c3ccc(C)c([N+](=O)[O-])c3)n2)cc1[N+](=O)[O-]	n	n	n	n	70	67	n	Scp1 DSF=14
CC(C)(C)c1cc(C(=O)NNc2cc(C(F)(F)F)ccc2Cl)n(Cc2ccccc2)n1	n	n	n	n	n	x	x
O=C(/C=C/c1cccc([N+](=O)[O-])c1)c1cccs1	n	n	n	n	n	x	x
SMILES	STEP inh	SUMO1 PPI mod	LMPTP inh	DNMT1 block	Scp1 inh	Scp-1 conf	MG interference	others
Cc1ccc(CC#N)c(-c2c(CC#N)ccc(C)c2C)c1C	n	n	n	n	x	x	x
CCOC(=O)CSc1nc(N)nc(C)c1Br	n	n	n	n	n	x	x
COc1ccc(Cn2c(=O)[nH]c3cc(C(=O)N4CCN(c5ccc(OC)cc5)CC4)ccc3c2=O)cc1	n	n	n	n	n	x	x
[O-][n+]1cccc2c(Br)cc(Br)c(O)c21	n	n	n	n	n	x	x
Cn1ccsc1=NC(=O)c1ccc(=O)[nH]c1	n	n	n	n	94	n	n
Cc1cc(C)c2c(n1)SCC(=O)N2CC(=O)Nc1c(C)cccc1C	n	n	n	n	52	n	n
CC(=O)c1ccc(NC(=O)c2cccc(N3C(=O)c4ccccc4C3=O)c2)cc1	98.0	83.6	55.2	n	96.5	47.6	n	Scp1 DSF=n
COc1ccc(CCNC(=O)c2cc(-c3ccco3)nc3ccccc23)cc1	x	x	x	x	86.6	72.7	n	Scp1 DSF=n
COCCN(C(=S)Nc1ccc(OC)c(Cl)c1)C1CCN(C(C)=O)CC1	n	n	n	n	x	x	x
CCCn1cnc2c(=O)oc3ccccc3c21	n	n	n	n	n	x	x
CSc1ccc(NC(=O)Nc2ccc(C(=O)NCC(=O)O)cc2)cc1	n	n	n	n	52	36	n	Scp1 DSF=6.0
CC(C)c1ccc(NC(=O)C2C3C=CC(CC3)C2C(=O)O)cc1 (stereo unspecified)	n	n	n	n	n	x	x
COc1cccc(-c2nc(CS(=O)(=O)CC(=O)Nc3cc(OC)ccc3OC)c(C)o2)c1	n	n	n	n	n	x	x
CCNc1c2c3c(cccc3n(C)c1=O)C(=O)c1ccccc1-2	x	x	x	x	n	x	x
CCn1cc(C(=O)NCc2ccco2)c(=O)c2cc(F)c(N3CCN(C(=O)c4ccco4)CC3)cc21	n	n	n	n	57.6	36.9	n	Scp1 DSF=n
Cc1ccc(S(=O)(=O)N2CCN(C)CC2c2ccccc2)cc1 (stereo unspecified)	n	n	n	n	n	x	x
NCCCCC(=O)O	n	n	n	n	54.5	n	n
Cc1cccc(NC(=O)CSc2nc3[nH]c(=O)cc(O)c3s2)c1	n	n	n	n	61	37	n	Scp1 DSF=14
CCCNC(=O)c1ccc2c(=O)n(Cc3ccco3)c(=S)[nH]c2c1	n	n	n	n	n	x	x
O=C(Nc1ccc(O)c(-c2nc3ccccc3s2)c1)c1cc(=O)c2ccccc2o1	n	n	51.6	n	80.0	67.8	n	Scp1 DSF=n
